Experimental data as given in ChEMBL document CHEMBL2046414, “Design and optimization of novel (2S,4S,5S)-5-amino-6-(2,2-dimethyl-5-oxo-4-phenylpiperazin-1-yl)-4-hydroxy-2-isopropylhexanamides as renin inhibitors” (Bioorg Med Chem Lett, 2012).
Positions count from the first letter of the chain named.

How the values were obtained:
[1] = molecular target: T1, Renin (Homo sapiens, UniProt P00797); assay: Inhibition of human purified renin
T1 sequence (P00797 whole entry): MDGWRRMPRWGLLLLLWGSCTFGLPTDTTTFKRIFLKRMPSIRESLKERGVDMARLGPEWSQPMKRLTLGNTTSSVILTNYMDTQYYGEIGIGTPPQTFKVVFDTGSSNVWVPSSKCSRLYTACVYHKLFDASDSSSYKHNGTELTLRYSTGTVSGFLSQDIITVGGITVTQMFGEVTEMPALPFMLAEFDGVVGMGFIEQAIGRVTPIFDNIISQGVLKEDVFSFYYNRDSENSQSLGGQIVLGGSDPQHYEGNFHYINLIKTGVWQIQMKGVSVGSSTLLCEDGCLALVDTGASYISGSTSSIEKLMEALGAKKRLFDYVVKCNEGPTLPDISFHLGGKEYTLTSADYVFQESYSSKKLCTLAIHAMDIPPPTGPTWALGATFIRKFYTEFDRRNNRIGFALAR

[2] = molecular target: T2, Renin (Macaca fascicularis, UniProt Q6DLS0); assay: Inhibition of renin in cynomolgus monkey plasma
T2 sequence (Q6DLS0 whole entry): T1 sequence (P00797 whole entry) with T68A, I214L, S235A

[3] = Metabolic stability in cynomolgus monkey liver microsomes assessed as compound remaining at 1 uM incubated with NADPH generating system measured after 30 mins; format: ADME, Macaca fascicularis, Microsome; details: read-out: Stability
Outline: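 Monkey liver microsome stability, high-throughput in-house format: compound incubated at […] with an NADPH-generating system and 0.5 mg/mL microsomal protein at 37 °C.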

[4] = Clearance in cynomolgus monkey at 1 mg/kg, iv; format: ADME, organism-based, Macaca fascicularis; set-up: dose 1 mg/kg, route intravenous; details: in vivo
[5] = Cmax in cynomolgus monkey at 10 mg/kg, po; format: ADME, organism-based, Macaca fascicularis; set-up: dose 10 mg/kg, route oral; details: in vivo
[6] = Oral bioavailability in cynomolgus monkey at 10 mg/kg; format: ADME, organism-based, Macaca fascicularis; details: in vivo
[7] = Volume of distribution at steady state in cynomolgus monkey at 1 mg/kg, iv; format: ADME, organism-based, Macaca fascicularis; set-up: dose 1 mg/kg, route intravenous; details: in vivo, read-out: Vdss
[8] = AUC (0 to 24 hrs) in cynomolgus monkey at 10 mg/kg, po; details: plasma
[9] = Half life in cynomolgus monkey at 1 mg/kg, iv; format: ADME, organism-based, Macaca fascicularis; set-up: dose 1 mg/kg, route intravenous; details: in vivo

Row | SMILES | IC50 [1] [nM] | IC50 [2] [nM] | other results
1 | COCCOc1ccccc1N1CC(C)(C)N(C[C@H](N)[C@@H](O)C[C@H](C(=O)NCC(C)(C)C(N)=O)C(C)C)CC1=O | 1.7 | 9.8 | –
2 | CC(C)[C@H](C[C@H](O)[C@@H](N)CN1CC(=O)N(c2ccccc2F)CC1(C)C)C(=O)NCC(C)(C)C(N)=O | 2.2 | 30 | –
3 | CC(C)[C@H](C[C@H](O)[C@@H](N)CN1CC(=O)N(c2cc(F)ccc2Cl)CC1(C)C)C(=O)NC1CCCCC1 | 1.9 | 5 | remaining at 0.5 h, 1 µM [3]: 38%
4 | COc1ccccc1N1CC(C)(C)N(C[C@H](N)[C@@H](O)C[C@H](C(=O)NCC(C)(C)C(N)=O)C(C)C)CC1=O | 1.9 | 19 | –
5 | CCCCNC(=O)[C@@H](C[C@H](O)[C@@H](N)CN1CC(=O)N(c2ccccc2Cl)CC1(C)C)C(C)C | 1 | 9 | remaining at 0.5 h, 1 µM [3]: 39.2%
6 | COCCCOc1ccccc1N1CC(C)(C)N(CC(N)C(O)CC(C(=O)NCC(C)(C)C(N)=O)C(C)C)CC1=O (racemic) | 3.3 | 10 | –
7 | CC(C)[C@H](C[C@H](O)[C@@H](N)CN1CC(=O)N(c2ccccc2Cl)CC1(C)C)C(=O)NC1CCCCC1 | 1 | 11 | remaining at 0.5 h, 1 µM [3]: 17.5%
8 | CC(C)[C@H](C[C@H](O)[C@@H](N)CN1CC(=O)N(c2cccc(F)c2)CC1(C)C)C(=O)NCC(C)(C)C(N)=O | 3 | 23 | –
9 | CC(C)[C@H](C[C@H](O)[C@@H](N)CN1CC(=O)N(c2ccccc2)CC1(C)C)C(=O)NCC(C)(C)C(N)=O | 3.1 | 49 | –
10 | CC(C)[C@H](C[C@H](O)[C@@H](N)CN1CC(=O)N(c2cc(F)ccc2F)CC1(C)C)C(=O)NCC(C)(C)C(N)=O | 2 | 30 | –
11 | CC(C)[C@H](C[C@H](O)[C@@H](N)CN1CC(=O)N(c2c(F)cccc2F)CC1(C)C)C(=O)NCC(C)(C)C(N)=O | 2.4 | 12 | –
12 | COCCCOc1ccccc1N1CCN(CC(N)C(O)CC(C(=O)NCC(C)(C)C(N)=O)C(C)C)CC1=O (racemic) | – | 2800 | –
13 | CC(C)[C@H](C[C@H](O)[C@@H](N)CN1CC(=O)N(c2cc(F)ccc2Cl)CC1(C)C)C(=O)NCC(C)(C)C(N)=O | 2.1 | 7 | –
14 | COCCCOc1ccccc1N1CC(C)(C)N(C[C@H](N)[C@@H](O)C[C@H](C(=O)NCC(C)(C)C(N)=O)C(C)C)CC1=O | 1.2 | 5.3 | –
15 | CCCCNC(=O)[C@@H](C[C@H](O)[C@@H](N)CN1CC(=O)N(c2cc(F)ccc2Cl)CC1(C)C)C(C)C.O=C(O)/C=C/C(=O)O | 2 | 25 | remaining at 0.5 h, 1 µM [3]: 52.2%; clearance [4]: 14.7 mL/min/kg; Cmax [5]: 576 ng/mL; bioavailability [6]: 18.5%; Vd [7]: 16.3 L/kg; AUC(0-t) at 24 h [8]: 2110 ng·h/mL; half-life [9]: 10.8 h
16 | COCCCOc1cccc(N2CCN(CC(N)C(O)CC(C(=O)NCC(C)(C)C(N)=O)C(C)C)CC2=O)c1 (racemic) | 400 | 3000 | –
17 | COCOc1ccccc1N1CC(C)(C)N(C[C@H](N)[C@@H](O)C[C@H](C(=O)NCC(C)(C)C(N)=O)C(C)C)CC1=O | 1.4 | 6.4 | –
18 | CC[C@H](C)CNC(=O)[C@@H](C[C@H](O)[C@@H](N)CN1CC(=O)N(c2cc(F)ccc2Cl)CC1(C)C)C(C)C | 1.4 | 8 | remaining at 0.5 h, 1 µM [3]: 1.9%
19 | CC[C@H](C)CNC(=O)[C@@H](C[C@H](O)[C@@H](N)CN1CC(=O)N(c2ccccc2Cl)CC1(C)C)C(C)C | 1 | 2 | remaining at 0.5 h, 1 µM [3]: 8.4%
20 | COCCCOc1ccccc1N1CCN(CC(N)C(O)CC(C(=O)NCC(C)(C)C(N)=O)C(C)C)C(C)(C)C1=O (racemic) | 170 | 875 | –
21 | COc1ccc(Cl)c(N2CC(C)(C)N(C[C@H](N)[C@@H](O)C[C@H](C(=O)NCC(C)(C)C(N)=O)C(C)C)CC2=O)c1 | 2.4 | 33 | –
22 | CC(C)[C@H](C[C@H](O)[C@@H](N)CN1CC(=O)N(c2cccc(F)c2F)CC1(C)C)C(=O)NCC(C)(C)C(N)=O | 2 | 11 | –
23 | COc1cccc(N2CC(C)(C)N(C[C@H](N)[C@@H](O)C[C@H](C(=O)NCC(C)(C)C(N)=O)C(C)C)CC2=O)c1 | 4.2 | 58 | –
24 | Cc1ccccc1N1CC(C)(C)N(C[C@H](N)[C@@H](O)C[C@H](C(=O)NCC(C)(C)C(N)=O)C(C)C)CC1=O | 1.7 | 24 | –
25 | CC(C)[C@H](C[C@H](O)[C@@H](N)CN1CC(=O)N(c2cc(F)cc(F)c2)CC1(C)C)C(=O)NCC(C)(C)C(N)=O | 5.5 | 90 | –
26 | CC(C)[C@H](C[C@H](O)[C@@H](N)CN1CC(=O)N(c2cc(Cl)ccc2Cl)CC1(C)C)C(=O)NCC(C)(C)C(N)=O | 2.1 | 28 | –
27 | COCCCOc1ccccc1C1CCN(CC(N)C(O)CC(C(=O)NCC(C)(C)C(N)=O)C(C)C)CC1 (racemic) | 370 | 12500 | –
28 | CC(C)[C@H](C[C@H](O)[C@@H](N)CN1CC(=O)N(c2cccc(Cl)c2)CC1(C)C)C(=O)NCC(C)(C)C(N)=O | 2.1 | 25 | –
29 | CC(C)[C@H](C[C@H](O)[C@@H](N)CN1CC(=O)N(c2ccccc2Cl)CC1(C)C)C(=O)NCC(C)(C)C(N)=O | – | 7 | –
